Experimental data gathered from unrelated publications.
Lines come from different studies, so protocols differ.
PIM3: Serine/threonine-protein kinase pim-3 (PIM3, Homo sapiens, UniProt Q86V86)

SMILES | target | read-out | action | technique | concentration | endpoint | value
CCOC(=O)c1ccc(OC(=O)CCCCCNC(=N)N)cc1 | Ubiquitin carboxyl-terminal hydrolase isozyme L3 (UCHL3, Homo sapiens, UniProt P15374) | enzyme activity | inhibitor |  | 10 µM | inhibition | 4%
Cc1nn(C)cc1-c1nc2c(N3CCN(Cc4ccc(Cl)cc4)CC3)c(Cl)cnc2[nH]1 | PIM3 | binding |  | competition with immobilised ligand | 1 µM | remaining binding | 100%
O=C(Nc1cccnn1)N1CCN([C@@H]2CCOc3cc(C(F)(F)F)ccc32)CC1 | 5-hydroxytryptamine receptor 1B (Htr1b, Rattus norvegicus, UniProt P28564) | cell-free assay |  |  | 20 µM | inhibition | 9%
Nc1ncc(-c2nc(N3CCOCC3)nc(N3CCOCC3)n2)c(C(F)F)n1 | PIM3 | binding |  | competition with immobilised ligand | 10 µM | remaining binding | 89%
CCN(CC)CCCC[C@H](NC(=O)[C@H](CC(C)C)NC(=O)[C@H](C)NC(=O)[C@H](Cc1ccccc1)NC(=O)c1ccc(C(C)(C)C)cc1)C(=O)N[C@@H](CO)C(=O)OC | Bromodomain testis-specific protein, BD1 (BRDT, Homo sapiens, UniProt Q58F21) | thermal stability |  | DSF | 25 µM | ΔTm | -0.19 °C
C=CC(=O)N1CCC[C@@H](n2nc(-c3ccc(Oc4ccccc4)cc3)c3c(N)ncnc32)C1 | Dual specificity tyrosine-phosphorylation-regulated kinase 1B (DYRK1B, Homo sapiens, UniProt Q9Y463) | cell-free assay |  |  | 1 µM | remaining signal | 136%
N#Cc1ccc(NCCNCC(=O)N2N=CCC2C#N)nc1 (centres unmarked) | Dipeptidyl peptidase 2 (Homo sapiens, UniProt Q9UHL4) | enzyme activity | inhibitor |  | 10 µM | inhibition | 30%
COc1ncccc1-c1cnn2ccc(N3CCN(C(=O)OC(C)C)CC3)nc12 | Dual specificity testis-specific protein kinase 1 (TESK1, Homo sapiens, UniProt Q15569) | binding |  | competition with immobilised ligand | 1 µM | remaining binding | 93%
